Assay results: ChEMBL document CHEMBL3297709, “High affinity ligands and potent antagonists for the α1D-adrenergic receptor. Novel 3,8-disubstituted [1]benzothieno[3,2-d]pyrimidine derivatives” (Eur J Med Chem, 2014)

Key:
[1] = biological target: T1, Alpha-1A adrenergic receptor (Homo sapiens, UniProt P35348); test: Displacement of [125I]BE2254 from human alpha1a receptor expressed in HEK293 cells; assay type: cell-based
T1 sequence (P35348 whole entry): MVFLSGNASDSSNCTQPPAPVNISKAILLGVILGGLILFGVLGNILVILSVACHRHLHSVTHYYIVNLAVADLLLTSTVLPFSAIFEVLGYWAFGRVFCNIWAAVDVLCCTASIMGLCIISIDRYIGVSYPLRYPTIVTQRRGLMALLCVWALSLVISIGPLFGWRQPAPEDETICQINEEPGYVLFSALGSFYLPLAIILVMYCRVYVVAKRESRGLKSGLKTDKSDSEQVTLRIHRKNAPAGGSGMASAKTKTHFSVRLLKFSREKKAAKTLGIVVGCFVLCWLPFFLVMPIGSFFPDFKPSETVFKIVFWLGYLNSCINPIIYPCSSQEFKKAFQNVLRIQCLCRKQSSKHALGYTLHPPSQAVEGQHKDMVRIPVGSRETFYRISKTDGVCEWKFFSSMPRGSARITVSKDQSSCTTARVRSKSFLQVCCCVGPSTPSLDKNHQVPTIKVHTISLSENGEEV
Outline: (§1)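 Membranes from HEK293 cells stably transfected with human α1A, α1B or α1D receptor cDNA, selected under 400 µg/mL geneticin. Competition against 50 pM [125I]BE2254; nonspecific binding defined with 10 µM phentolamine. Curves fitted by nonlinear regression. Mean ± SE of three experiments run in duplicate.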

[2] = biological target: T2, Alpha-1B adrenergic receptor (Homo sapiens, UniProt P35368); test: Displacement of [125I]BE2254 from human alpha1b receptor expressed in HEK293 cells; assay type: cell-based; outline: as §1
T2 sequence (P35368 whole entry): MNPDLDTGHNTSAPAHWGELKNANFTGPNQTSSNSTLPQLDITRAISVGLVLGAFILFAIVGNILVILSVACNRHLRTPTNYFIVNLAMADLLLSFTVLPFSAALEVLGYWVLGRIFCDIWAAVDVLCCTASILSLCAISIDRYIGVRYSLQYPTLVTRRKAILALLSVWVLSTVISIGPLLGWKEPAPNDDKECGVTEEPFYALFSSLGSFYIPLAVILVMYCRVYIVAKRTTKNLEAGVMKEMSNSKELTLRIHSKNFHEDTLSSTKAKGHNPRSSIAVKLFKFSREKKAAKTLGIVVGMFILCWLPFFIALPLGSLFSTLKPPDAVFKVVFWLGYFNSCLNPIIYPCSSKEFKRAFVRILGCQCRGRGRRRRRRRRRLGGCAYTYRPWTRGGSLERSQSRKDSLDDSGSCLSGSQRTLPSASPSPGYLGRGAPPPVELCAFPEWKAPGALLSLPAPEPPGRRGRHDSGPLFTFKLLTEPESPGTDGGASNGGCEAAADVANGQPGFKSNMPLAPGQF

[3] = biological target: T3, Alpha-1D adrenergic receptor (Homo sapiens, UniProt P25100); test: Displacement of [125I]BE2254 from human alpha1d receptor expressed in HEK293 cells; assay type: cell-based; outline: as §1
T3 sequence (P25100 whole entry): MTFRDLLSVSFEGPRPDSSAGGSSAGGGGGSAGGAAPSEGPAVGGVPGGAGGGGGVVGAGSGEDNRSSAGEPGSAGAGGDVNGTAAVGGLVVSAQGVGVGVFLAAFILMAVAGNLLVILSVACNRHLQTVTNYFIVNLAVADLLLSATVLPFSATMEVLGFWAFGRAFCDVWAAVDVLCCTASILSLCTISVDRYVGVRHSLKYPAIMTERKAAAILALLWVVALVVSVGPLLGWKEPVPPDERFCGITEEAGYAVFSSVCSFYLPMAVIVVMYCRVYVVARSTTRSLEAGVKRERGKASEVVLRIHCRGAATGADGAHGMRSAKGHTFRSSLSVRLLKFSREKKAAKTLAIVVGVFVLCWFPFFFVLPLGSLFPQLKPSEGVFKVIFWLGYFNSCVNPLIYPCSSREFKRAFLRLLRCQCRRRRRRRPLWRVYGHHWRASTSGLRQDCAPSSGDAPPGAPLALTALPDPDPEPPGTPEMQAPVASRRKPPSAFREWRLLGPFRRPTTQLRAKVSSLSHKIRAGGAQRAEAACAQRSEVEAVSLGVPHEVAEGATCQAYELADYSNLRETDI

[4] = biological target: T4, Alpha-1D adrenergic receptor (Rattus norvegicus) (UniProt P23944); test: Antagonist activity at alpha1D adrenoceptor in Wistar rat thoracic aorta assessed as noradrenaline induced contractions
T4 sequence (whole entry): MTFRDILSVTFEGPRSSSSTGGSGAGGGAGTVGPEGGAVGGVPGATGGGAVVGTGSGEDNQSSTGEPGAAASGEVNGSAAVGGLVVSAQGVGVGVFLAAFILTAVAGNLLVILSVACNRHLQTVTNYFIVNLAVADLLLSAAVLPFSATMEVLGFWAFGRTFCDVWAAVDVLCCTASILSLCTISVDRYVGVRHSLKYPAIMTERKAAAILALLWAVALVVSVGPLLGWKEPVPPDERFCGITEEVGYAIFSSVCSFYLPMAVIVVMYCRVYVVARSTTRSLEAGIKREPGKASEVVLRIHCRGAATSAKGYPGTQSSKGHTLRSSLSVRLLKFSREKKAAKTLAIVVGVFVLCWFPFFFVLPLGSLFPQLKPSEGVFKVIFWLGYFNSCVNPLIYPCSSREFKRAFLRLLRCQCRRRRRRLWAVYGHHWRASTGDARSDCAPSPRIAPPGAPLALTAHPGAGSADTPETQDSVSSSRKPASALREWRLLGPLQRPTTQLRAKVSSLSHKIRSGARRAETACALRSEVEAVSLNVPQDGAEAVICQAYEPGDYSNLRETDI
Outline: (§2)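 Endothelium-denuded helicoidal thoracic aorta strips (15 x 3 mm) from male Wistar rats, Krebs solution, 1 g tension, ≥2 h equilibration. Cumulative (-)-NA curves recorded isometrically at 1 h intervals, third as control. Antagonist equilibrated 60 min before fourth curve. NA solutions held 0.05% Na2S2O4. pKb = log(DR-1) - log[B]; mean ± SE of 4–5 experiments.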

[5] = biological target: T5, Alpha-1B adrenergic receptor (Rattus norvegicus) (UniProt P15823); test: Antagonist activity at alpha1B adrenoceptor in Wistar rat spleen assessed as decrease in phenylephrine induced contractions at 0.1 uM; design: scale not given: the % may be the effect or the level left
T5 sequence (whole entry): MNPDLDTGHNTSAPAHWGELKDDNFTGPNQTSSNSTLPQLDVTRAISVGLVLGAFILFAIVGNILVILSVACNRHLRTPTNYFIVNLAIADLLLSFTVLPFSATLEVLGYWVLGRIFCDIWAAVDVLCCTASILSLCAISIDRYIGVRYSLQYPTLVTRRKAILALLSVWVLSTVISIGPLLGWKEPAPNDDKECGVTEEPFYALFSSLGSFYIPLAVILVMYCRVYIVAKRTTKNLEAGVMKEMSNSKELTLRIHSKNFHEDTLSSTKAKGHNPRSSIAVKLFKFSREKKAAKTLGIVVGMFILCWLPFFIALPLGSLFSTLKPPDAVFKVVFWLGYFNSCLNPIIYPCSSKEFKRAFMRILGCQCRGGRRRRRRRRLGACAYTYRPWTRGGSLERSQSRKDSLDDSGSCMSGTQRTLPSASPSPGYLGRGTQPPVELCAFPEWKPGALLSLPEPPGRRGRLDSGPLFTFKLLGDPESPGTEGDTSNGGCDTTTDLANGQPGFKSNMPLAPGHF
Outline: (§3)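 Wistar rat spleen strips under 1 g resting tension, equilibrated 2 h, with 4 µM (±)-propranolol to block β-adrenoceptors. Cumulative phenylephrine curves measured isometrically at 30 min intervals, first discarded, second as control. Antagonist incubated 30–60 min before repeat curve. pKb from ED50 dose ratio via pKb = log(DR-1) - log[B]; mean ± SE of 4–5 experiments.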

[6] = biological target: T5, Alpha-1B adrenergic receptor (Rattus norvegicus); test: Antagonist activity at alpha1B adrenoceptor in Wistar rat spleen assessed as phenylephrine induced contractions; outline: as §3
[7] = biological target: T6, Alpha-1A adrenergic receptor (Rattus norvegicus) (UniProt P43140); test: Antagonist activity at alpha1A adrenoceptor in Wistar rat vas deferans assessed as decrease in noradrenaline induced contractions at 0.1 uM; design: scale not given: the % may be the effect or the level left
T6 sequence (whole entry): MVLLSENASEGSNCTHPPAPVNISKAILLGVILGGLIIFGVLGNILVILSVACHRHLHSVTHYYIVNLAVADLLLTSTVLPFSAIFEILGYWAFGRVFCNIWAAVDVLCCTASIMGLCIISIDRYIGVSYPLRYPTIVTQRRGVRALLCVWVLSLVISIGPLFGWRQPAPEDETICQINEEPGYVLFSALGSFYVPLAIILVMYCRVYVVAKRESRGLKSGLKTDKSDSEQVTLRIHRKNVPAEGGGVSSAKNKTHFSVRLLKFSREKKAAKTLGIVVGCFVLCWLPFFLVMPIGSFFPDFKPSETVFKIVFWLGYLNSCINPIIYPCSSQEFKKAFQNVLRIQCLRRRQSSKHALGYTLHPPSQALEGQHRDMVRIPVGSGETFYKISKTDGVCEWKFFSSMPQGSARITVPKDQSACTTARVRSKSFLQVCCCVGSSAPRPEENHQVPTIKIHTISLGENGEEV
Outline: (§4)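 Male Wistar rat (275-300 g) prostatic vas deferens in 20 mL organ bath, physiological salt solution, 37 °C, 5% CO2:95% O2, pH 7.4. Primed twice with 10 µM (-)-NA, 45 min wash/equilibration, then cumulative (-)-NA curve recorded isotonically. Antagonist incubated 30–60 min before repeat curve. pKb = log(DR-1) - log[B] from ED50 ratio; mean ± SE of 4–5 experiments.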

[8] = biological target: T4, Alpha-1D adrenergic receptor (Rattus norvegicus); test: Antagonist activity at alpha1D adrenoceptor in Wistar rat thoracic aorta assessed as decrease in noradrenaline induced contractions at 0.1 uM; design: scale not given: the % may be the effect or the level left; outline: as §2
[9] = biological target: T6, Alpha-1A adrenergic receptor (Rattus norvegicus); test: Antagonist activity at alpha1A adrenoceptor in Wistar rat vas deferens assessed as noradrenaline induced contractions; outline: as §4

Ki [1] [nM]	Ki [2] [nM]	Ki [3] [nM]	pKb [4]	Activity [5] [%]	pKb [6]	Activity [7] [%]	Activity [8] [%]	pKb [9]	SMILES
1.62	6.46	1	–	–	–	–	–	–	COc1ccccc1N1CCN(CCn2c(=O)[nH]c3c(sc4ccc(NC(=O)CCCC(=O)NCCc5ccccc5)cc43)c2=O)CC1
7.08	33.9	3.24	–	–	–	–	–	–	COc1ccccc1N1CCN(CCn2c(=O)[nH]c3c(sc4ccc(NC(=O)CCCc5ccccc5)cc43)c2=O)CC1
0.933	1.91	0.0562	9.15	100	7.77	90	100	7.82	COc1ccccc1N1CCN(CCn2c(=O)[nH]c3c(sc4ccc(NC(=O)CCCC(=O)N(C)Cc5ccccc5)cc43)c2=O)CC1
–	–	–	8.89	–	8.44	–	–	8.61	COc1ccccc1N1CCN(CCn2c(=O)[nH]c3c(sc4ccccc43)c2=O)CC1
1.48	28.2	0.912	–	–	–	–	–	–	COc1ccccc1N1CCN(CCn2c(=O)[nH]c3c(sc4ccc(NC(=O)Cc5ccccc5)cc43)c2=O)CC1
1.1	2.69	0.372	–	–	–	–	–	–	COc1ccccc1N1CCN(CCn2c(=O)[nH]c3c(sc4ccc(NC(=O)CCC(=O)NCc5ccccc5)cc43)c2=O)CC1
6.92	7.41	4.07	–	–	–	–	–	–	COc1ccccc1N1CCN(CCn2c(=O)[nH]c3c(sc4ccc(NC(=O)CCCN(C)Cc5ccccc5)cc43)c2=O)CC1
3.55	19.1	5.5	–	–	–	–	–	–	COc1ccccc1N1CCN(CCn2c(C)nc3c(sc4ccc(NC(=O)CCCC(=O)NCc5ccccc5)cc43)c2=O)CC1
3.89	38.9	5.01	–	–	–	–	–	–	COc1ccccc1N1CCN(CCn2c(C)nc3c(sc4ccc(NC(=O)c5ccccc5)cc43)c2=O)CC1
5.25	36.3	1.17	–	–	–	–	–	–	COc1ccccc1N1CCN(CCn2c(=O)[nH]c3c(sc4ccc(NC(=O)CCCCc5ccccc5)cc43)c2=O)CC1
1.1	10	0.575	–	–	–	–	–	–	COc1ccccc1N1CCN(CCn2c(=O)[nH]c3c(sc4ccc(NC(=O)c5ccccc5)cc43)c2=O)CC1
3.39	30.2	3.31	–	–	–	–	–	–	COc1ccccc1N1CCN(CCn2c(C)nc3c(sc4ccc(NC(=O)Cc5ccccc5)cc43)c2=O)CC1
1.7	1.66	1.66	–	–	–	–	–	–	COc1ccccc1N1CCN(CCn2c(=O)[nH]c3c(sc4ccc(NC(=O)CCCN(C)C)cc43)c2=O)CC1
0.912	6.46	0.759	–	–	–	–	–	–	COc1ccccc1N1CCN(CCn2c(C)nc3c(sc4ccc(NC(=O)CCCC(=O)NCCc5ccccc5)cc43)c2=O)CC1
1	7.59	2.29	–	–	–	–	–	–	COc1ccccc1N1CCN(CCn2c(C)nc3c(sc4ccc(NC(=O)CCCNC(=O)Cc5ccccc5)cc43)c2=O)CC1
0.324	0.832	0.141	8.64	100	7.94	100	100	7.7	COc1ccccc1N1CCN(CCn2c(=O)[nH]c3c(sc4ccc(NC(=O)CCCC(=O)NCc5ccccc5)cc43)c2=O)CC1
